Data from ChEMBL document CHEMBL1138014, “1-(2-Aminoethyl)-3-(arylsulfonyl)-1H-indoles as novel 5-HT6 receptor ligands” (Bioorg Med Chem Lett, 2004).

What was measured:
Format in all cases: cell-based
[1] = biological target: T1, 5-hydroxytryptamine receptor 6 (Homo sapiens, UniProt P50406); experiment: Binding affinity against human 5-hydroxytryptamine 6 receptor transfected in HeLa cells
[2] = biological target: T1, 5-hydroxytryptamine receptor 6; experiment: Percent inhibitory activity against human 5-hydroxytryptamine 6 receptor transfected in HeLa cells at 1 uM
[3] = biological target: T1, 5-hydroxytryptamine receptor 6; experiment: Inhibitory potency against human 5-hydroxytryptamine 6 receptor transfected in HeLa cells in cAMP assay
Summary of the method: (§1)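 Human 5-HT6 receptor stably transfected into HeLa cells. Cells were washed with Krebs buffer, then preincubated for 5 min at 37°C in Krebs with 500 µM IBMX. They were then exposed to test compound (0.1–10,000 nM) for 10 min at 37°C. The reaction was stopped with 0.5 M perchloric acid, and intracellular cAMP was measured by scintillation proximity radioimmunoassay.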

[4] = biological target: T1, 5-hydroxytryptamine receptor 6; experiment: Inhibitory concentration against human 5-hydroxytryptamine 6 receptor transfected in HeLa cells in cAMP assay; summary of the method: as §1

T1 sequence (P50406 whole entry): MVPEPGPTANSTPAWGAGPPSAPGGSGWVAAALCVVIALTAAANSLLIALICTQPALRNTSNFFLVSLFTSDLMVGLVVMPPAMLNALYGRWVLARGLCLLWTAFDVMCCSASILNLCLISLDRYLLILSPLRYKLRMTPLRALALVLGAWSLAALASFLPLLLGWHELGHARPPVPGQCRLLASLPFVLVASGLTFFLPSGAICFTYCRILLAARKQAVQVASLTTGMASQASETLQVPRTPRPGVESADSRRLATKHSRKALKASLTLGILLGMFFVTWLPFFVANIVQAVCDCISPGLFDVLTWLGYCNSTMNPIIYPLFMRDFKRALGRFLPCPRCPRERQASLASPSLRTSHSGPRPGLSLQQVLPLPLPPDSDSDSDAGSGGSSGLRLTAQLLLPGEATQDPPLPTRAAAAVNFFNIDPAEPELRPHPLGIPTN

Row | Structure (SMILES) | Ki [1] [nM] | inhibition [2] [%] | Imax [3] [%] | IC50 [4] [nM]
1 | NCCn1cc(S(=O)(=O)c2ccccc2)c2cc(F)ccc21 | 27 | – | – | –
2 | COc1ccc2c(c1)c(S(=O)(=O)c1ccccc1)cn2CCN1CCCCC1 | – | 55 | – | –
3 | COc1cccc2c(S(=O)(=O)c3ccccc3)cn(CCN(C)C)c12 | – | – | 80.5 | 23
4 | CNCCn1cc(S(=O)(=O)c2cccc3ccccc23)c2ccccc21 | 5.7 | – | 97 | 359
5 | NCCc1cn(S(=O)(=O)c2ccccc2)c2ccccc12 | 10.3 | – | – | –
6 | CNCCn1cc(S(=O)(=O)c2ccccc2)c2ccccc21 | 15.5 | – | – | –
7 | COc1ccc2c(S(=O)(=O)c3ccccc3)cn(CCN)c2c1 | – | 78 | – | –
8 | CNCCc1cn(S(=O)(=O)c2ccccc2)c2ccccc12 | 5 | – | – | –
9 | CN(C)CCn1cc(S(=O)(=O)c2ccccc2)c2ccc(C#N)cc21 | – | 42 | – | –
10 | COc1ccc2c(c1)c(S(=O)(=O)c1ccccc1)cn2CCN | – | 86 | – | –
11 | CN(C)CCn1cc(S(=O)(=O)c2cccc3ccccc23)c2ccccc21 | 3.7 | – | 97 | 47
12 | CN(C)CCn1cc(S(=O)(=O)c2ccccc2OC(F)(F)F)c2ccccc21 | – | – | 100 | 792
